# Experimental data taken from article PMC4410974 (Clinical cancer research : an official journal of the …, 2012).
# Test: Sirolimus whole blood pharmacokinetics
# Type: in vivo, human
# Details: for AUC(0-inf) / Cmax / half-life / AUC / Tmax: human, whole blood, oral; for AUC: AUC [SD]; for Tmax: Tmax [SD]
# In short: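 Advanced-cancer patients received oral sirolimus once weekly as 1 mg tablets. Week 1 was sirolimus alone. From week 2, ketoconazole was added: 200 mg bid on day 1, then 200 mg daily for 3 days. Whole blood was sampled predose and at 0.25, 0.5, 1, 2, 4, 8, 24 and 48 h in weeks 1–2, and predose in week 3. Analysis was noncompartmental. Cohort doses were re-estimated toward the target AUC assuming dose–AUC linearity.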
# [1] = 30 mg, sirolimus alone study, 4 hours apart (total 60 mg), N=5, mean
# [2] = 30 mg, sirolimus alone study, 24 hours apart (total 60 mg), N=3, mean
# [3] = 45 mg, sirolimus alone study, 24 hours apart (total 90 mg), N=2, mean
smiles,measurement,setting,value
CO[C@H]1C[C@@H]2CC[C@@H](C)[C@@](O)(O2)C(=O)C(=O)N2CCCC[C@H]2C(=O)O[C@H]([C@H](C)C[C@@H]2CC[C@@H](O)[C@H](OC)C2)CC(=O)[C@H](C)/C=C(\C)[C@@H](O)[C@@H](OC)C(=O)[C@H](C)C[C@H](C)/C=C/C=C/C=C/1C [Sirolimus],AUC(0-inf),"1 mg, sirolimus 1 mg, with ketoconazole, n=6",935 ng·h/mL
same,AUC(0-inf),"1 mg, sirolimus 1 mg, without ketoconazole, n=6",186 ng·h/mL
same,Cmax,"1 mg, Cmax, sirolimus 1 mg, with ketoconazole, n=6",25.4 ng/mL
same,Cmax,"1 mg, Cmax, sirolimus 1 mg, without ketoconazole, n=6",5.4 ng/mL
same,half-life,"1 mg, T1/2, sirolimus 1 mg, without ketoconazole, n=6",82 h
same,AUC(0-inf),"2 mg, sirolimus 2 mg, with ketoconazole, n=6",1350 ng·h/mL
same,AUC(0-inf),"2 mg, sirolimus 2 mg, without ketoconazole, n=6",271 ng·h/mL
same,AUC(0-inf),"3 mg, sirolimus 3 mg, with ketoconazole, n=6",2450 ng·h/mL
same,AUC(0-inf),"3 mg, sirolimus 3 mg, without ketoconazole, n=6",400 ng·h/mL
same,Cmax,"3 mg, Cmax, sirolimus 3 mg, with ketoconazole, n=6",49.2 ng/mL
same,half-life,"3 mg, T1/2, sirolimus 3 mg, with ketoconazole, n=6",84 h
same,half-life,"3 mg, T1/2, sirolimus 3 mg, without ketoconazole, n=6",35 h
same,AUC(0-inf),"4 mg, sirolimus 4 mg, with ketoconazole, n=6",2900 ng·h/mL
same,AUC(0-inf),"4 mg, sirolimus 4 mg, without ketoconazole, n=6",456 ng·h/mL
same,Cmax,"4 mg, Cmax, sirolimus 4 mg, with ketoconazole, n=6",66.8 ng/mL
same,Cmax,"4 mg, Cmax, sirolimus 4 mg, without ketoconazole, n=6",21.3 ng/mL
same,half-life,"4 mg, T1/2, sirolimus 4 mg, without ketoconazole, n=6",36 h
same,AUC(0-inf),"5 mg, sirolimus 5 mg, with ketoconazole, n=6",3140 ng·h/mL
same,AUC(0-inf),"5 mg, sirolimus 5 mg, without ketoconazole, n=6",676 ng·h/mL
same,Cmax,"5 mg, Cmax, sirolimus 5 mg, with ketoconazole, n=6",71.2 ng/mL
same,Cmax,"5 mg, Cmax, sirolimus 5 mg, without ketoconazole, n=6",25.8 ng/mL
same,half-life,"5 mg, T1/2, sirolimus 5 mg, with ketoconazole, n=6",57 h
same,half-life,"5 mg, T1/2, sirolimus 5 mg, without ketoconazole, n=6",35 h
same,AUC(0-inf),"6 mg, sirolimus 6 mg, with ketoconazole, n=3",2620 ng·h/mL
same,AUC(0-inf),"6 mg, sirolimus 6 mg, without ketoconazole, n=3",510 ng·h/mL
same,Cmax,"6 mg, Cmax, sirolimus 6 mg, with ketoconazole, n=3",74.6 ng/mL
same,Cmax,"6 mg, Cmax, sirolimus 6 mg, without ketoconazole, n=3",15 ng/mL
same,half-life,"6 mg, T1/2, sirolimus 6 mg, without ketoconazole, n=3",78 h
same,AUC(0-inf),"8 mg, sirolimus 8 mg, with ketoconazole, n=1",1620 ng·h/mL
same,AUC(0-inf),"8 mg, sirolimus 8 mg, without ketoconazole, n=1",420 ng·h/mL
same,Cmax,"8 mg, Cmax, sirolimus 8 mg, with ketoconazole, n=1",85.2 ng/mL
same,Cmax,"8 mg, Cmax, sirolimus 8 mg, without ketoconazole, n=1",25.2 ng/mL
same,half-life,"8 mg, T1/2, sirolimus 8 mg, with ketoconazole, n=1",34 h
same,half-life,"8 mg, T1/2, sirolimus 8 mg, without ketoconazole, n=1",18 h
same,AUC(0-inf),"16 mg, sirolimus 16 mg, with ketoconazole, n=2",5010 ng·h/mL
same,Cmax,"16 mg, Cmax, sirolimus 16 mg, with ketoconazole, n=2",123 ng/mL
same,half-life,"16 mg, T1/2, sirolimus 16 mg, with ketoconazole, n=2",32 h
same,AUC,[1],2050 ng·h/mL
same,AUC,[2],3680 ng·h/mL
same,Cmax,"30 mg, Cmax [SD], sirolimus alone study, 4 hours apart (total 60 mg), N=5, mean",32.9 ng/mL
same,Cmax,"30 mg, Cmax [SD], sirolimus alone study, 24 hours apart (total 60 mg), N=3, mean",83.9 ng/mL
same,Tmax,[1],2.2 h
same,Tmax,[2],2.3 h
same,AUC,[3],3360 ng·h/mL
same,Cmax,"45 mg, Cmax [SD], sirolimus alone study, 24 hours apart (total 90 mg), N=2, mean",42.8 ng/mL
same,Tmax,[3],2.1 h
same,CL/F,"sirolimus 1 mg, with ketoconazole, n=6",1.2 L/h
same,CL/F,"sirolimus 1 mg, without ketoconazole, n=6",10.3 L/h
same,CL/F,"sirolimus 2 mg, with ketoconazole, n=6",1.8 L/h
same,CL/F,"sirolimus 2 mg, without ketoconazole, n=6",9.5 L/h
same,CL/F,"sirolimus 3 mg, with ketoconazole, n=6",1.6 L/h
same,CL/F,"sirolimus 3 mg, without ketoconazole, n=6",8.0 L/h
same,CL/F,"sirolimus 4 mg, with ketoconazole, n=6",2.1 L/h
same,CL/F,"sirolimus 4 mg, without ketoconazole, n=6",10.0 L/h
same,CL/F,"sirolimus 5 mg, with ketoconazole, n=6",2.8 L/h
same,CL/F,"sirolimus 5 mg, without ketoconazole, n=6",9.0 L/h
same,CL/F,"sirolimus 6 mg, with ketoconazole, n=3",2.6 L/h
same,CL/F,"sirolimus 6 mg, without ketoconazole, n=3",15.6 L/h
same,CL/F,"sirolimus 8 mg, with ketoconazole, n=1",4.9 L/h
same,CL/F,"sirolimus 8 mg, without ketoconazole, n=1",19.1 L/h
same,CL/F,"sirolimus 15 mg, with grapefruit juice, n=5",5.9 L/h
same,CL/F,"sirolimus 15 mg, without grapefruit juice, n=5",20.5 L/h
same,CL/F,"sirolimus 16 mg, with ketoconazole, n=2",3.2 L/h
same,CL/F,"sirolimus 16 mg, without ketoconazole, n=2",11.2 L/h
same,CL/F,"sirolimus 20 mg, with grapefruit juice, n=5",11.5 L/h
same,CL/F,"sirolimus 20 mg, without grapefruit juice, n=5",36.9 L/h
same,CL/F,"sirolimus 25 mg, with grapefruit juice, n=4",9.2 L/h
same,CL/F,"sirolimus 25 mg, without grapefruit juice, n=4",32.6 L/h
same,CL/F,"sirolimus 30 mg, with grapefruit juice, n=5",12.6 L/h
same,CL/F,"sirolimus 30 mg, without grapefruit juice, n=5",18.7 L/h
same,CL/F,"sirolimus 35 mg, with grapefruit juice, n=8",12.8 L/h
same,CL/F,"sirolimus 35 mg, without grapefruit juice, n=8",29.4 L/h
same,CL/F [SD],"sirolimus alone study, 30 mg, 4 hours apart (total 60 mg), N=5, mean",19.786 [15.2] l/h
same,CL/F [SD],"sirolimus alone study, 30 mg, 24 hours apart (total 60 mg), N=3, mean",17.087 [2.90] l/h
same,CL/F [SD],"sirolimus alone study, 45 mg, 24 hours apart (total 90 mg), N=2, mean",26.842 [1.1] l/h
same,CL/F [SD],"sirolimus alone study, dose cohort 10 mg, N=6, mean",16.922 [6.08] l/h
same,CL/F [SD],"sirolimus alone study, dose cohort 20 mg, N=7, mean",18.736 [11.0] l/h
same,CL/F [SD],"sirolimus alone study, dose cohort 30 mg, N=6, mean",16.148 [10.4] l/h
same,CL/F [SD],"sirolimus alone study, dose cohort 60 mg, N=8, mean",19.588 [13.6] l/h
same,Sirolimus dose at which target AUC of 3810 ng-hr/ml was achieved/observed,sirolimus plus grapefruit juice study,25 mg
same,Sirolimus dose at which target AUC of 3810 ng-hr/ml was achieved,sirolimus plus ketoconazole study,16 mg
